Test results as given in ChEMBL document CHEMBL1671818, “Screening multicomponent reactions for X-linked inhibitor of apoptosis-baculoviral inhibitor of apoptosis protein repeats domain binder” (J Med Chem, 2011).
pIC50, pKd: −log10 of the molar value.

What was measured:
MDA-MB-231 = experiment: Cytotoxicity against human ER-negative MDA-MB-231 cells assessed as cell viability after 72 hrs; format: functional, cell-based; details: MDA-MB-231, 72 h
In short: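 MDA-MB-231 (ER-negative) kept in DMEM + 10% FBS at 37 °C, 5% CO2. Seeded at 5000 cells/well and left overnight, then exposed for 72 h to a range of compound concentrations in serum-free DMEM (final DMSO 0.1%). Viability read by ATPlite one-step luminescence, four replicates. IC50 obtained by curve fitting.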

[1] = molecular target: T1, E3 ubiquitin-protein ligase XIAP (Homo sapiens, UniProt P98170); experiment: Inhibition of XIAP-Bir3 domain at 10 uM by TR-FRET assay
In short: (§1)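 TR-FRET displacement. BIR3 protein (10 nM) and biotin-lc-GGIPVA SMAC peptide (10 nM) mixed with compound in DMSO, 1 h at 4 °C. Eu-antibody conjugate (5 nM) and APC-streptavidin (2 nM) then added, incubated overnight at 4 °C. Excitation 340 nm, emission 665 nm. Screen at 100, 10, 1 and 0.1 μM; actives run as 6–7-point dilutions in duplicate.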

[2] = molecular target: T1, E3 ubiquitin-protein ligase XIAP; experiment: Inhibition of XIAP-Bir3 domain at 100 uM by TR-FRET assay; in short: as §1
RPMI-8226 = experiment: Cytotoxicity against human RPMI8226 cells assessed as cell viability; format: functional, cell-based
[3] = molecular target: T1, E3 ubiquitin-protein ligase XIAP; experiment: Inhibition of XIAP by FRET assay; in short: as §1
[4] = molecular target: T1, E3 ubiquitin-protein ligase XIAP; experiment: Inhibition of XIAP by FP assay
Jurkat = experiment: Cytotoxicity against human Jurkat cells assessed as cell viability; format: functional, cell-based
[5] = molecular target: T1, E3 ubiquitin-protein ligase XIAP; experiment: Inhibition of XIAP-Bir3 domain by calorimetric titration assay
In short: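 ITC at 25 °C. Purified XIAP BIR3 (100 μM) in the cell, compound (1 mM) in the syringe, both in degassed PBS pH 7.4. Blank-subtracted, normalized heats fitted to a single-site model; Kd taken as 1/Ka.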

[6] = molecular target: T1, E3 ubiquitin-protein ligase XIAP; experiment: Inhibition of XIAP-Bir3 domain by NMR titration
In short: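 NMR Kd. 1H chemical-shift changes of resolved BIR3 resonances (BIR3 at 100 μM) followed across ligand concentrations, at least six points. Kd from a nonlinear least-squares fit of fractional bound population versus total ligand, single-site model. 2D [15N,1H]HSQC acquired at 300 K.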

T1 sequence (P98170 whole entry, the tested form may be a part): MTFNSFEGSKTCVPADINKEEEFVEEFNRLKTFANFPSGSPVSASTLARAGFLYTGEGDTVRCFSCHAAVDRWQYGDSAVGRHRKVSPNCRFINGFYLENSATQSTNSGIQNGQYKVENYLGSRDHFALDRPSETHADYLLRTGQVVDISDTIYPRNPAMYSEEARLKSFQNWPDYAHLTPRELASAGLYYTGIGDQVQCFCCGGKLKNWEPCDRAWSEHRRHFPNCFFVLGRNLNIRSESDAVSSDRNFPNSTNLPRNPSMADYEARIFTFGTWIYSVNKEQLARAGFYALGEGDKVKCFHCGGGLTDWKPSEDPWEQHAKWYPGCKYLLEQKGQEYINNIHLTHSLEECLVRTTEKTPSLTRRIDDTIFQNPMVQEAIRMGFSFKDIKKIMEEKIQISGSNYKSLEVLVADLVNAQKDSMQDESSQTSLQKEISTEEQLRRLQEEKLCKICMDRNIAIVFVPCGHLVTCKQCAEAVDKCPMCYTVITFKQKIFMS

| Structure (SMILES) | inhibition [1] [%] | inhibition [2] [%] | pIC50 (MDA-MB-231) | also measured |
| --- | --- | --- | --- | --- |
| CN[C@@H](C)C(=O)NC1CCC[C@H]2SC[C@@H](C(=O)Nc3cc(C)nn3-c3ccccc3)N2C1=O (stereo partly specified) |  |  | 5.70 |  |
| CC(C)[C@H](NC(=O)[C@H](C)N)C(=O)N1C(C(=O)NC(c2ccccc2)c2ccccc2)CSC1(C)C (stereo in doubt; 9) [listing 2 of 2 here] |  |  | < 4.30 |  |
| CN[C@@H](C)C(=O)N[C@H](C(=O)N1CC[C@H]2CN(CCc3ccccc3)CC[C@H]21)C1CCCCC1 |  |  |  | pIC50 (RPMI-8226): 4.52; pIC50 [3]: 6.55 |
| CC(C)[C@H](NC(=O)[C@H](C)N)C(O)c1nnnn1CCc1ccccc1 (stereo partly specified) | 15 | 20.7 | < 4.30 |  |
| CN[C@@H](C)C(=O)NC1CCC[C@H]2[C@@H](Cc3ccccc3)C[C@@H](C(=O)N[C@@H]3CCCc4ccccc43)N2C1=O (stereo partly specified) |  |  | 7.59 | pKd [4]: 7.51 |
| COc1ccc(CCN2CCC[C@H]2CN(C(=O)Nc2ccccc2)[C@@H](CNC(=O)Nc2ccccc2)CC2CCCCC2)cc1 |  |  |  | pIC50 (Jurkat): 5.30 |
| CC(C)[C@H](NC(=O)[C@H](C)N)C(=O)N1CCN(Cc2ccccc2)CC1C(=O)NC(c1ccccc1)c1ccccc1 (stereo partly specified) |  |  | 4.51 |  |

Second part, led by results:

| inhibition [1] [%] | inhibition [2] [%] | Structure (SMILES) | pIC50 (MDA-MB-231) | also measured |
| --- | --- | --- | --- | --- |
| 15.8 | 83.2 | CC(C)[C@H](NC(=O)[C@H](C)N)C(=O)N1C(C(=O)NC(c2ccccc2)c2ccccc2)CSC1(C)C (stereo in doubt; 9) [listing 1 of 2 here] |  |  |
| 67.4 | 97.1 | CC(C)[C@H](NC(=O)[C@H](C)N)C(=O)N1C(C(=O)NC(c2ccccc2)c2ccccc2)CSC1(C)C (single isomer, unassigned; diastereomer A) |  |  |
| 15.6 | 82.5 | CC(C)[C@H](NC(=O)[C@H](C)N)C(=O)N1CCCN(C2CCCCC2)CC1C(=O)NC(c1ccccc1)c1ccccc1 (stereo partly specified) | < 4.30 |  |
| 19.9 | 23.4 | CC(C)C(NC(=O)[C@H](C)N)c1nc(C(=O)NCc2ccccc2)cs1 (stereo partly specified) | < 4.30 |  |
| 16.7 | 83.6 | CC(C)[C@H](NC(=O)[C@H](C)N)C(=O)N1C(C(=O)NC(c2ccccc2)c2ccccc2)CSC1(C)C (stereo in doubt) |  |  |
| 58 | 97.2 | CC(C)C(NC(=O)[C@H](C)N)c1nc(C(=O)NCc2ccccc2)c(-c2ccccc2)s1 (stereo partly specified) | < 4.30 |  |
| 77.2 | 96.9 | CCN1CCN(C(=O)[C@@H](NC(=O)[C@H](C)N)C(C)C)C(C(=O)NC(c2ccccc2)c2ccccc2)C1 (stereo partly specified) | < 4.30 | pKd [5]: 4.67; pKd [6]: 4.56 |
